{"data": "Measured values from different studies", "observed": "cell growth or viability"}
{"SMILES": "Nc1ccc(/C=C/C(=O)N2CCc3c(oc4c(-c5ccc(F)cc5)cc(-c5ncc(C(=O)N6CCC(F)(F)CC6)cn5)cc34)C2)cn1", "cell line": "U2OS", "technique": "CCK-8", "time": "72 h", "IC50": "5.74 µM"}
{"SMILES": "Cc1nc(Nc2ccc3c(c2)C(C)(C)C(=O)N3)c2ccccc2n1", "cell line": "H22", "technique": "MTT", "IC50": "> 50 µM"}
{"SMILES": "C=CC(=O)N1CCN(c2nc(=O)n(-c3c(C)ccnc3C(C)C)c3nc(-c4c(O)cccc4F)c(F)cc23)[C@@H](C)C1", "cell line": "NCI-H1792", "technique": "ATP luminescence", "IC50": "> 1 µM"}
{"SMILES": "CN1CCC(NC(=O)c2ccc(-c3cc(C4CC4)c4oc5c(c4c3)CCN(C(=O)/C=C/c3ccc(N)nc3)C5)nn2)C(F)(F)C1 (stereo not drawn)", "cell line": "U2OS", "technique": "CCK-8", "time": "72 h", "IC50": "3.49 µM"}
{"SMILES": "COc1cc2ncnc(Nc3ccc4c(c3)/C(=C/c3ccccc3)C(=O)N4C)c2cc1OC", "cell line": "H22", "technique": "MTT", "IC50": "15.1 µM"}
{"SMILES": "CCNCCCn1c2c(c3cc(OC)c(OC)cc3c1=O)C(=O)c1cc3c(nc1-2)OCO3", "cell line": "L-363", "technique": "MTS", "time": "72 h", "IC50": "0.096 µM"}
{"SMILES": "Cc1nc(Nc2ccc3c(c2)/C(=C/c2ccccc2)C(=O)N3C)c2ccccc2n1", "cell line": "H22", "technique": "MTT", "IC50": "5.34 µM"}
{"SMILES": "COc1cc2c3c(n(CCCn4ccnc4)c(=O)c2cc1OC)-c1nc2c(cc1C3=O)OCO2", "cell line": "L-363", "technique": "MTS", "time": "72 h", "IC50": "0.232 µM"}
{"SMILES": "CN1CCC(NC(=O)c2ccc(-c3cc(-c4ccsc4)c4oc5c(c4c3)CCN(C(=O)/C=C/c3ccc(N)nc3)C5)nn2)C(F)(F)C1 (stereo not drawn)", "cell line": "U2OS", "technique": "CCK-8", "time": "72 h", "IC50": "1.2 µM"}
{"SMILES": "COc1cc2c3c(n(CCCNC(C)C)c(=O)c2cc1OC)-c1nc2c(cc1C3=O)OCO2", "cell line": "L-363", "technique": "MTS", "time": "72 h", "IC50": "0.126 µM"}
{"SMILES": "N[C@H]1CC[C@H](N[C@@H]2C[C@H]2c2ccccc2)CC1", "cell line": "U2OS", "technique": "resazurin", "IC50": "346 µM"}
{"SMILES": "Cc1nc(Nc2ccc3c(c2)/C(=C/c2ccccc2)C(=O)N3Cc2ccccc2)c2ccccc2n1", "cell line": "H22", "technique": "MTT", "IC50": "1.08 µM"}
{"SMILES": "CC1(C)CCC2(CC1)N[C@@H](C(=O)N[C@@H]1CC[C@@H](C(N)=O)OC1)[C@H](c1ccnc(Cl)c1F)[C@]21C(=O)Nc2cc(Cl)ccc21", "cell line": "U2OS", "technique": "resazurin", "time": "72 h", "IC50": "> 2 µM"}
{"SMILES": "COc1cc2ncnc(Nc3ccc4c(c3)/C(=C/c3ccccc3)C(=O)N4)c2cc1OC", "cell line": "H22", "technique": "MTT", "IC50": "> 50 µM"}
{"SMILES": "Nc1ccc(/C=C/C(=O)N2CCc3c(oc4c(-c5ccc(F)cc5)cc(-c5ccc(C(=O)N6CCC(F)(F)CC6)cc5F)cc34)C2)cn1", "cell line": "U2OS", "technique": "CCK-8", "time": "72 h", "IC50": "> 10 µM"}
